ChEMBL document CHEMBL1140930 (J Med Chem, 2009)
Each block holds one compound with its values, some of them ahead of it.

How the values were obtained:
K562 = assay: Antiproliferative activity against human K562 cells after 48 hrs; type: functional, cell-based; details: K562, 48 h
Outline: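 K562 cells (RPMI 1640, 10% FBS, 37 °C, 5% CO2) plated at 2 × 10⁵ cells/mL. Compounds dissolved in DMSO/methanol 1:1, vehicle 0.5%. Cells counted in a Neubauer chamber after 48 h and expressed as % of untreated control. Triplicate wells, three experiments. IC50 from nonlinear regression.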

Tubulin = Tubulin (Sus scrofa, UniProt P02554+P02550); assay: Inhibition of pig brain tubulin polymerization after 30 mins by turbidimetric assay
Outline: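 Microtubule protein from porcine brain (80–90% tubulin, 10–20% MAPs), purified by two disassembly/reassembly cycles. Assay buffer: 20 mM PIPES pH 6.8, 80 mM NaCl, 0.5 mM MgCl2, 1 mM EGTA, 1 mM DTT. Protein at 1.2 mg/mL with 0.6 mM GTP final, 1% DMSO final, 37 °C.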

[1] = Antiproliferative activity against human KB/HeLa cells by XTT assay; type: functional, cell-based
Outline: (§1)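 XTT metabolic read-out. Cells seeded at 1 × 10³–8 × 10⁴ cells/well for logarithmic growth and exposed to graded concentrations for 48 h. At least two replicates. IC50 from nonlinear regression of dose-response curves. LT12/MDR: rat LT12 with ectopic human MDR-1. L1210/VCR: MDR-1 expressing, MRP-1 negative.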

RKO [2] = assay: Antiproliferative activity against human RKO cells containing ecdysone-inducible expression vector of p27kipl by XTT assay; type: functional, cell-based
Outline: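 RKO cells carried an ecdysone-inducible p27Kip1 vector and were tested with and without induction. On day 1 they were plated with or without 3 µM ponasterone A, which gives G1 arrest, at 2 × 10⁴ cells/well induced or 6 × 10³ not induced, then held 24 h at 37 °C. Compound was then added for 48 h at 37 °C, followed by a standard XTT assay. IC50 came from nonlinear regression, n ≥ 2.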

[3] = Antiproliferative activity against rat LT12 cells after 48 hrs by XTT assay; type: functional, cell-based; details: LT12, 48 h
Outline: (§2)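 XTT metabolic-activity read-out of proliferation. Cells were seeded at 1 × 10³-8 × 10⁴ cells/well for logarithmic growth and exposed to a range of compound concentrations for 48 h. IC50 came from nonlinear regression of dose-response curves, with at least two replicates. The P388/Adr subline was doxorubicin-selected with elevated MDR-1.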

[4] = Antiproliferative activity against rat LT12 cells ectopic expression of human MDR1 after 48 hrs by XTT assay; type: functional, cell-based; details: LT12, 48 h; outline: as §1
L1210 = assay: Antiproliferative activity against vincristine-resistance MRP1 negative mouse L1210 cells expressing human MDR1 after 48 hrs by XTT assay; type: functional, cell-based; details: L1210, 48 h; outline: as §1
P388 [5] = assay: Antiproliferative activity against mouse P388 cells after 48 hrs by XTT assay; type: functional, cell-based; details: P388, 48 h; outline: as §2
P388 [6] = assay: Antiproliferative activity against doxorubicin-resistant mouse P388 cells expressing MDR1 protein after 48 hrs by XTT assay; type: functional, cell-based; details: P388, 48 h; outline: as §2
[7] = Cell cycle arrest in human KB/HeLa cells assessed as G2/M phase accumulation after 24 hrs by FACS analysis; type: functional, cell-based
Outline: (§3)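 Subconfluent KB/HeLa cells exposed to a range of compound concentrations for 24 h at 37 °C, then detached and fixed in 70% ethanol. DNA stained with propidium iodide after RNase digestion and measured by flow cytometry. Cell-cycle phase fractions taken from cell cycle analysis software. At least two replicates.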

[8] = Cell cycle arrest in human KB/HeLa cells assessed as S phase accumulation at 1 nM after 24 hrs by FACS analysis; type: functional, cell-based; outline: as §3
[9] = Cell cycle arrest in human KB/HeLa cells assessed as G2/M phase accumulation at 1 nM after 24 hrs by FACS analysis; type: functional, cell-based; outline: as §3
[10] = Cell cycle arrest in human KB/HeLa cells assessed as G1 phase accumulation at 1 nM after 24 hrs by FACS analysis; type: functional, cell-based; outline: as §3
[11] = Cell cycle arrest in human KB/HeLa cells assessed as S phase accumulation at 3.16 nM after 24 hrs by FACS analysis; type: functional, cell-based; outline: as §3
[12] = Cell cycle arrest in human KB/HeLa cells assessed as G2/M phase accumulation at 3.16 nM after 24 hrs by FACS analysis; type: functional, cell-based; outline: as §3
[13] = Cell cycle arrest in human KB/HeLa cells assessed as G1 phase accumulation at 3.16 nM after 24 hrs by FACS analysis; type: functional, cell-based; outline: as §3
[14] = Cell cycle arrest in human KB/HeLa cells assessed as S phase accumulation at 10 nM after 24 hrs by FACS analysis; type: functional, cell-based; outline: as §3
[15] = Cell cycle arrest in human KB/HeLa cells assessed as G2/M phase accumulation at 10 nM after 24 hrs by FACS analysis; type: functional, cell-based; outline: as §3
[16] = Cell cycle arrest in human KB/HeLa cells assessed as G1 phase accumulation at 10 nM after 24 hrs by FACS analysis; type: functional, cell-based; outline: as §3
[17] = Cell cycle arrest in human KB/HeLa cells assessed as S phase accumulation at 31.6 nM after 24 hrs by FACS analysis; type: functional, cell-based; outline: as §3
[18] = Cell cycle arrest in human KB/HeLa cells assessed as G2/M phase accumulation at 31.6 nM after 24 hrs by FACS analysis; type: functional, cell-based; outline: as §3
[19] = Cell cycle arrest in human KB/HeLa cells assessed as G1 phase accumulation at 31.6 nM after 24 hrs by FACS analysis; type: functional, cell-based; outline: as §3
[20] = Cell cycle arrest in human KB/HeLa cells assessed as S phase accumulation at 100 nM after 24 hrs by FACS analysis; type: functional, cell-based; outline: as §3
[21] = Cell cycle arrest in human KB/HeLa cells assessed as G2/M phase accumulation at 100 nM after 24 hrs by FACS analysis; type: functional, cell-based; outline: as §3
[22] = Cell cycle arrest in human KB/HeLa cells assessed as G1 phase accumulation at 100 nM after 24 hrs by FACS analysis; type: functional, cell-based; outline: as §3
[23] = Cell cycle arrest in human KB/HeLa cells assessed as S phase accumulation at 316 nM after 24 hrs by FACS analysis; type: functional, cell-based; outline: as §3
[24] = Cell cycle arrest in human KB/HeLa cells assessed as G2/M phase accumulation at 316 nM after 24 hrs by FACS analysis; type: functional, cell-based; outline: as §3
[25] = Cell cycle arrest in human KB/HeLa cells assessed as G1 phase accumulation at 316 nM after 24 hrs by FACS analysis; type: functional, cell-based; outline: as §3
SK-OV-3 = assay: Antiproliferative activity against human SKOV3 cells by XTT assay; type: functional, cell-based; outline: as §2
SF-268 = assay: Antiproliferative activity against human SF268 cells by XTT assay; type: functional, cell-based; outline: as §1
NCI-H460 = assay: Antiproliferative activity against human NCI-H460 cells by XTT assay; type: functional, cell-based; outline: as §1
RKO [26] = assay: Antiproliferative activity against human RKO cells by XTT assay; type: functional, cell-based
Outline: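 RKO colon cells with ecdysone-inducible p27Kip1. Day 1: plated with or without 3 µM ponasterone A for 24 h, giving G1 arrest when induced (2 × 10⁴ cells/well induced; 6 × 10³ not induced). Day 2: compound added (DMSO control) for 48 h at 37 °C, then standard XTT. At least duplicate. IC50 by nonlinear regression.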

Structure (SMILES): COc1ccc(C(=O)C=C2c3ccccc3C(O)c3ccccc32)cc1 (stereo not given)
- IC50 (K562): 210 nM
- IC50 (Tubulin): 1200 nM

Structure (SMILES): COc1ccc(C(=O)COc2c3ccccc3cc3ccccc23)cc1
- IC50 (K562): 10000 nM

Structure (SMILES): COC(=O)Nc1nc2cc(C(=O)c3cccs3)ccc2[nH]1 [NOCODAZOLE]
- IC50 [1]: 140 nM
- IC50 (RKO [2]): > 10000 nM
- IC50 [3]: 6 nM
- IC50 [4]: 400 nM
- IC50 (L1210): > 5000 nM
- IC50 (P388 [5]): 40 nM
- IC50 (P388 [6]): > 5000 nM
- EC50 [7]: 91 nM
- Activity [8]: 23.6%
- Activity [9]: 11.1%
- Activity [10]: 65.2%
- Activity [11]: 24.8%
- Activity [12]: 10.6%
- Activity [13]: 64.6%
- Activity [14]: 25.7%
- Activity [15]: 10%
- Activity [16]: 64.2%
- Activity [17]: 25.7%
- Activity [18]: 9.9%
- Activity [19]: 64.4%
- Activity [20]: 26.1%
- Activity [21]: 51.4%
- Activity [22]: 22.3%
- Activity [23]: 6%
- Activity [24]: 93.2%
- Activity [25]: 0.9%

Structure (SMILES): CC(=O)O[C@H]1C(=O)[C@@]2(C)[C@H]([C@H](OC(=O)c3ccccc3)[C@]3(O)C[C@H](OC(=O)[C@H](O)[C@@H](NC(=O)c4ccccc4)c4ccccc4)C(C)=C1C3(C)C)[C@]1(OC(C)=O)CO[C@@H]1C[C@@H]2O [PACLITAXEL]
- IC50 [1]: 30 nM
- IC50 (SK-OV-3): 50 nM
- IC50 (SF-268): 50 nM
- IC50 (NCI-H460): 70 nM
- IC50 (RKO [26]): 20 nM
- IC50 (RKO [2]): > 10000 nM
- IC50 [3]: 300 nM
- IC50 [4]: 50 nM
- IC50 (L1210): 70 nM
- IC50 (P388 [5]): 70 nM
- IC50 (P388 [6]): 50 nM
- EC50 [7]: 49 nM
- Activity [8]: 26.7%
- Activity [9]: 10.1%
- Activity [10]: 63.2%
- Activity [11]: 27%
- Activity [12]: 9.4%
- Activity [13]: 63.6%
- Activity [14]: 26.6%
- Activity [15]: 8.5%
- Activity [16]: 64.8%
- Activity [17]: 49.9%
- Activity [18]: 19%
- Activity [19]: 31.1%
- Activity [20]: 11%
- Activity [21]: 87.9%
- Activity [22]: 1.2%
- Activity [23]: 8.9%
- Activity [24]: 90.8%
- Activity [25]: 0.3%

Structure (SMILES): COc1csc(C(=O)C=C2c3ccccc3C(=O)c3ccccc32)c1
- IC50 (K562): 690 nM
- IC50 (Tubulin): 2300 nM

Structure (SMILES): COc1ccc(C(=O)C=C2c3ccccc3C(=O)c3ccccc32)c(OC)c1
- IC50 (Tubulin): 900 nM

Structure (SMILES): COc1ccc(C(=O)C(O)C2c3ccccc3C(=O)c3ccccc32)cc1 (stereo not given)
- IC50 (K562): 18000 nM
- IC50 (Tubulin): > 10000 nM

Structure (SMILES): CC[C@]1(O)C[C@@H]2CN(CCc3c([nH]c4ccccc34)[C@@](C(=O)OC)(c3cc4c(cc3OC)N(C)[C@H]3[C@@](O)(C(N)=O)[C@H](O)[C@]5(CC)C=CCN6CC[C@]43[C@@H]65)C2)C1 [VINDESINE]
- IC50 [3]: 200 nM
- IC50 [4]: 260 nM
- IC50 (L1210): > 5000 nM

Further lines, results first:

- IC50 (K562): 11000 nM
- IC50 (Tubulin): > 10000 nM
Structure (SMILES): COc1ccc(C(=O)C=C2c3ccccc3C(=O)c3ccccc32)c(OC)c1OC

- IC50 (K562): > 30000 nM
- IC50 (Tubulin): > 10000 nM
Structure (SMILES): COc1ccc(C(=O)C=C2c3ccccc3C(=O)c3ccccc32)c(O)c1OC

- IC50 (K562): 1900 nM
- IC50 (Tubulin): 10000 nM
Structure (SMILES): COc1ccccc1OC(=O)C=C1c2ccccc2C(=O)c2ccccc21

- IC50 (K562): 1640 nM
- IC50 (Tubulin): 10000 nM
Structure (SMILES): COc1cccc(OC)c1OC(=O)C=C1c2ccccc2C(=O)c2ccccc21
